aDG glyco act – alpha-DG glycosylation activation | Pro5-aDG cells, alpha-DG glycosylation AlphaScreen (IIH6); 0% Pro5, 100% B10-LARGE cell signal | activation, % at 10 µM | hit rate 0.22% among 360,000;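 active = activation of at least 8% versus controls, or a plate z-score of at least 8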;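 note: Pro5 are CHO cells carrying HIG-tagged alpha-DG that lacks glycosylation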
ADAM10 inh – inhibits human ADAM10 | hit rate 0.62% among 370,000 | O14672 | inhibition, % at 7 µM | recombinant ADAM10, EDANS/DABCYL FRET peptide cleavage, 3 h;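 active = inhibition above a per-campaign cutoff equal to the mean of compounds falling between control-based bounds plus 3 SD, cut at about 20% in these data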;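 note: 0% = DMSO wells while the 100% control is not disclosed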
Target sequence (O14672 214-748 limits assumed): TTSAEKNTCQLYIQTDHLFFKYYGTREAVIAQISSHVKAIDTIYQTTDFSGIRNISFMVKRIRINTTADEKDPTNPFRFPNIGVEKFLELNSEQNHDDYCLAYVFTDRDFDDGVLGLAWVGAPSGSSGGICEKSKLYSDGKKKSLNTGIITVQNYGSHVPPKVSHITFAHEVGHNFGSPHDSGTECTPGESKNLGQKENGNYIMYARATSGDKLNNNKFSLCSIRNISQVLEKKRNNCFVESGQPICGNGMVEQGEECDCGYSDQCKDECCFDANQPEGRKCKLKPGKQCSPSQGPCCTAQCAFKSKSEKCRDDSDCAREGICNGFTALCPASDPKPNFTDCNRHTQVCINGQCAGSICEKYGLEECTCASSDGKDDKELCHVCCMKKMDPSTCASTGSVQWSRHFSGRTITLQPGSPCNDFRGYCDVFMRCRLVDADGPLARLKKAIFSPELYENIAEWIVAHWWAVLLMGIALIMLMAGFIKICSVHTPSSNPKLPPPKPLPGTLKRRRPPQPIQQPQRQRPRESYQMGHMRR
ADAM17 inh – ADAM17 inhibition, QFRET primary screen; recombinant ADAM17, EDANS/DABCYL FRET peptide cleavage; inhibition, % at 6.95 µM; hit rate 0.83% among 370,000; AID 720648;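 active = inhibition above the mean of compounds lying between control limits plus 3 SD, set per campaign, cut at about 8.5% in these data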;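 note: 0% = DMSO-only wells as the low control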
Hep lipid drop – modulators of hepatic lipid droplet formation; AML12 mouse hepatocytes, oleate lipid droplets, BODIPY imaging; inhibition, % at 6.5 µM; hit rate 0.4% among 240,000;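 active = lipid droplet intensity inhibited by at least 50%, with more than 500 cells counted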
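Material – mouse AML12 hepatocyte cell line, fixed after treatment · Compound dosing – one dose, 6.5 µM compound · Times – compound with oleate, overnight · Measured by – Image-based BODIPY and DAPI two-channel analysis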
MPTP inh – inhibitors of mitochondrial permeability transition pore; isolated mouse mitochondria, Ca2+ swelling absorbance, 30 min; inhibition, % at 10 µM; hit rate 1.4% among 360,000;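 active = inhibition of 50% or more, scaled per plate between neutral and stimulator controls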;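 note: 0% = DMSO wells given calcium and 100% = 1 mM EGTA wells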
V-ATPase pHluor – alters yeast V-ATPase proton transport | hit rate 0.37% among 350,000 | response, % at 10 µM | S. cerevisiae, pHLuorin cytosolic pH fluorescence; in the data active = response mostly above about 7.3%, no sharp cut-off; inactive = mostly below about 5.4%; note: actives read high
MPTP counter – mitochondrial membrane potential, counter-screen. shares compounds with MPTP inh. isolated mitochondria, Rhodamine 123 fluorescence. inhibition, % at 10 µM. hit rate 78% among 5,000. AID 624504; in the data active = inhibition above about 22%;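 note: 0% = DMSO vehicle and 100% = positive control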
MPTP abs DR – MPTP inhibition, dose response swelling confirmation. shares compounds with MPTP inh. isolated mitochondria swelling, absorbance. IC50, µM. hit rate 58% among 780; in the data active = IC50 below about 20 µM
MPTP cs DR – MPTP inhibitor counter-screen activity, dose response; shares compounds with MPTP inh; isolated mitochondria counterscreen, fluorescence read-out; IC50, µM; hit rate 49% among 780; AID 651564; in the data active = IC50 below about 80 µM
Numbers without * were called inactive; i = inactive; · = no result given; ! = not active in a repeat. Shown are actives, neighbours in structure and some others; about 3.1% of the full set was active somewhere.

SMILES	aDG glyco act	ADAM10 inh	ADAM17 inh	Hep lipid drop	MPTP inh	V-ATPase pHluor	MPTP counter	others
CCC1(C)Cc2c(sc(NC(=S)NC(=O)c3ccccc3)c2C#N)CO1 (stereo unspecified)	0	1	1	-2	83*	-3	5	MPTP abs DR=i;MPTP cs DR=4.5*
c1ccc(-c2nnc3sc(C4CCCCC4)nn23)cc1	·	-4	-2	·	·	·	·
COC(=O)c1c(NC(=O)c2ccc(OC(C)C)cc2)sc2c1CC(C)(C)NC2(C)C	1	-51	-12	-1	87*	2	2	MPTP abs DR=>100;MPTP cs DR=56*
CCN1CCN(c2cc(C)c3cc(NC(=O)CCC(=O)Nc4ccc(OC)c(OC)c4)ccc3n2)CC1	0	-147	-70	-7	0	-3	·
Cc1ccc(S(=O)(=O)N2CCC(=O)N(CCOCc3ccc(C(F)(F)F)cc3)CC2)cc1	4	6	10*	-22	78*	-1	99*
O=C(CN1CCN(Cc2ccccc2)CC1)N/N=C\c1c2ccccc2cc2ccccc12	·	1	2	·	·	·	·
S=C(NCc1cccc(Cl)c1)NC1CCCCC1	0	6	2	-38	77*	0	67*
COc1ccc(S(=O)(=O)Nc2ccc(F)c(F)c2)cc1Cl	0	20	6	-34	6	6	·
Cc1ccc(NC(=O)Nc2ccc(F)cc2)cc1Cl	0	3	-2	3	95*	1	90*
Cc1nc(SCc2nc3ccc(C(F)(F)F)cc3[nH]2)c2oc3ccccc3c2n1	0	-5	2	·	50*	1	89*
CCOC(=O)[C@@]12CN(C(=O)OC(C)(C)C)CC=C1N(Cc1ccc(OC)cc1)C(=O)[C@H]2CC(=O)NCc1ccccc1	·	-2	0	·	·	·	·
O=C(NCCO)C1(C(=O)C2CC2)CC(c2ccccn2)=NO1 (stereo unspecified)	·	-8	-3	·	·	·	·
Cc1nn(-c2ccccc2)c2sc(C(=O)NC3CCCc4ccccc43)cc12 (stereo unspecified)	·	-16	-4	·	·	·	·
CCCN1C(=O)/C(=C/c2ccc(N3CCOCC3)cc2)NC1=S	0	5	4	-2	-1	-6	·
Cc1ccccc1-n1ncc2c(SCC(=O)NC3CCCC3)ncnc21	1	3	-3	13	80*	3	28*
Oc1c(C=C2N=c3ccccc3=N2)sc(=S)n1C1CCCC1	0	-22	-4	-27	83*	0	50*
Cc1ccc(NC(=S)NCc2ccc(Cl)cc2)c(OC(F)F)c1	0	12	1	-4	62*	-6	97*
Cc1ccc(Nc2nc(NCCCN3CCOCC3)nc(N)c2[N+](=O)[O-])cc1C	0	-8	-7	-9	67*	-2	-4	MPTP abs DR=>100;MPTP cs DR=>80
O=C(N[C@@H](Cc1ccccc1)C(=O)NCP(=O)(O)OC(Cc1ccccc1)C(=O)O)OCc1ccccc1 (stereo partly specified)	·	-2	-7	·	·	·	·
O=C(Nc1cc(Cl)cc2c1-c1ccc(Cl)cc1C2O)C(Cl)Cl (stereo unspecified)	0	-1	2	·	93*	-6	76*
Cc1ccc2c(c1)C1CS(=O)(=O)N(Cc3ccccc3)CN1C2 (stereo unspecified)	·	-6	-3	·	·	·	·
COc1ccc(C(C)=O)cc1CC1(C)C(=O)Nc2ccc(OC(F)(F)F)cc21 (stereo unspecified)	0	-5	0	·	1	·	·
O=C(NC(Cc1ccccc1)c1nc2ccccc2[nH]1)c1cccc([N+](=O)[O-])c1 (stereo unspecified)	0	6	3	-7	65*	2	65*
COC(=O)[C@]12C[C@H](CC(=O)NCC34CC5CC(CC(C5)C3)C4)C(=O)N(Cc3ccc(Cl)cc3Cl)C1=C[C@H](C(C)(C)C)O[C@@H]2C	·	-1	-1	·	·	·	·
O=C(C=C1CCN(c2ncc(C(F)(F)F)cc2Cl)CC1)NNC(=O)Nc1ccccc1	0	0	2	·	9	-7	·
SMILES	aDG glyco act	ADAM10 inh	ADAM17 inh	Hep lipid drop	MPTP inh	V-ATPase pHluor	MPTP counter	others
FC(F)Oc1ccc(NC(=S)NCc2nc3ccccc3[nH]2)cc1	0	-8	-7	-9	10	2	·
CCCOc1ccc(/C=C/C(=O)Nc2ccc([N+](=O)[O-])cc2)cc1	0	2	0	·	82*	1	86*
O=C(NCc1cccs1)C1CCN(S(=O)(=O)c2cccc3ccccc23)CC1	·	-5	0	·	·	·	·
CCOC(=O)NC(=O)/C(C#N)=N\Nc1cccc(Cl)c1	0	6	3	-1	93*	0	73*
N#C/C(=C(/O)COC(=O)c1ccccc1O)c1nc2ccccc2s1	0	-4	1	·	100*	-4	94*
Cc1ccc(Cn2cc(CN3CC=CS3(=O)=O)nn2)cc1	·	-1	-7	·	·	·	·
O=C(CSc1nnc(Cc2ccccc2)n1-c1cccc(Cl)c1)N1CCOCC1	0	-13	-1	-21	-1	-1	·
COc1ccc2c(c1)OC13CCN(C)CC1C2C(C(=O)c1ccc(F)cc1)C(=O)N3 (stereo unspecified)	0	-9	-5	-24	-2	-5	·
c1ccc2c(N3CCCCC3)nc(N3CCCCC3)nc2c1	1	-16	-11	·	4	-1	·
O=S(=O)(c1ccccc1)N1CCN=C1SCc1ccc(Cl)cc1	1	5	-1	1	2	1	·
COc1cccc(C(C)(O)c2nc(-c3cc4ccccc4o3)cs2)c1 (stereo unspecified)	0	10	4	·	88*	·	96*
COc1cc(CNC2CCCC2)cc(Cl)c1OCc1ccccc1Cl	2	·	·	·	82*	-2	-11
Fc1ccccc1Sc1ccccc1CNC1=NCCN1	0	1	-2	-9	1	2	·
CN1CCN(CCCN2c3ccccc3Sc3ccc(C(F)(F)F)cc32)CC1	4	-24	-1	-9	91*!	8	-20	MPTP abs DR=4.2*;MPTP cs DR=>80
O=C(NCc1ccco1)C1CCCN(S(=O)(=O)c2ccccc2F)C1 (stereo unspecified)	·	-11	1	·	·	·	·
Cc1ccc2c(c1)/C(=C/c1ccccc1C)C(=O)N2	0	0	2	-1	1	-1	·
CCN(CC)CCNc1ccc(CO)c2sc3ccccc3c(=O)c12	0	-5	-1	-18	60*	-4	-6
FC(F)(F)c1cccc(NC(=S)Nc2ccc(Cl)cc2Cl)c1	0	-9	-4	·	98*	-1	109*
O=[N+]([O-])c1ccc(NC(=S)NCc2ccncc2)cc1	0	-2	-2	-5	28	0	·

Bioassay records as filed in PubChem BioAssay.
